Assay results from different studies.
Each line is one published result; the experiments were not run side by side.
Read-out: cell growth or viability

Structure (SMILES) | cell line | test | conditions | measurement | value
COc1cc(C)cc2oc(-c3ccc(N(C)C)cc3)cc(=O)c12 | HS27 | MTT | 24 h | CC50 | 141 µM
COc1cccc2c1C(=O)c1c(O)c3c(c(O)c1C2=O)C[C@@](O)(C(=O)CO)C[C@@H]3O[C@H]1C[C@H](N)[C@H](O)[C@H](C)O1 | MDA-MB-231 | MTT | 25 µM, 48 h | viability | 33.8%
CC1(C)OC[C@@]2(C)[C@H]3CC[C@@H]4CN(Cc5ccc(C(F)(F)F)cc5)[C@@H](C5=CCOC5=O)C[C@H]4[C@]3(C)CC[C@H]2O1 | MRC5 | ATP luminescence | 25 µM, 72 h | cell death | 7.1%
COc1cc(OC)c2c(=O)cc(-c3ccc(Br)cc3)oc2c1 | HS27 | MTT | 24 h | CC50 | > 200 µM
COc1ccc(S(=O)(=O)ON=C2C=C(C)C(=O)C(C)=C2)cc1 | MDA-MB-231 |  |  | CC50 | 1.03 µM
NCC(NC(=O)c1ccc(-c2ccc(C(F)(F)F)c(F)c2)[nH]1)c1nc(CO)cs1 (stereo not drawn) | U87.CD4.CXCR4 | XTT | 72 h | CC50 | 35 µM
C[C@]1(CO)[C@H]2CC[C@@H]3CN(Cc4ccco4)[C@@H](C4=CCOC4=O)C[C@H]3[C@]2(C)CC[C@H]1O | MRC5 | ATP luminescence | 25 µM, 72 h | cell death | -0.1%
COc1ccc(-c2nc3ncccn3c2NC(C)(C)CC(C)(C)C)cc1O | MDA-MB-231 | MTT | 25 µM, 48 h | viability | 67.3%
CCCCN1C[C@H]2CC[C@@H]3[C@]4(C)COC(C)(C)O[C@@H]4CC[C@@]3(C)[C@@H]2C[C@@H]1C1=CCOC1=O | MRC5 | ATP luminescence | 25 µM, 72 h | cell death | 33.7%
COc1cc(C)cc2oc(-c3ccc(Br)cc3)cc(=O)c12 | HS27 | MTT | 24 h | CC50 | > 200 µM
COc1ccc(COc2ccc(NC(=O)NC[C@H]3O[C@H](n4cc(C)c(=O)[nH]c4=O)C[C@@H]3O)cc2)cc1 | MRC5 |  |  | CC50 | > 50 µM
CC1(C)OC[C@@]2(C)[C@H]3CC[C@@H]4CN(Cc5ccccc5C5CC5)[C@@H](C5=CCOC5=O)C[C@H]4[C@]3(C)CC[C@H]2O1 | MRC5 | ATP luminescence | 25 µM, 72 h | cell death | 16.7%
